13 compounds from ChEMBL document CHEMBL1122650, “Synthesis and central nervous system properties of 2-[(alkoxycarbonyl)amino]-4(5)-phenyl-2-imidazolines” (J Med Chem, 1984) can be followed below.

As usually defined, the ED50 is the midpoint of the dose-response relation. Usually LD50 stands for the dose at which mortality reaches 50%. For orientation: IC50 means the concentration that gives 50% inhibition. A low value points to greater potency in that assay.

Active and inactive are the calls of the source. The rule behind the calls is not given here.

Data set [1] in a line: HPLC capacity factor (k'). In kind it is ADME.
Data set [2] relates to Mus musculus. Kind of data set: Compound was evaluated in vivo for reserpine hypothermia after oral administration in mouse. Minimum active dose was reported; Inactive. The data set is classed as functional, organism-based. In outline:
(§1)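 Male HLa (ICR) BR mice, 18-24 g, in groups of eight; reserpine 5 mg/kg ip given 2 h before oral test compound as aqueous solution. Rectal temperature taken hourly; 1-4-h hypothermia assessed by analysis of variance.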

The species entered for data set [3] is Mus musculus. Description: Mouse behavior activity was determined; Dwk= Depressant Weak. In kind it is functional, organism-based. The method in brief:
(§2)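 Male Simonsen (ICR) fBR mice, 18-24 g, groups of three, given 3, 10, 30, 100, 300 or 1000 mg/kg ip as aqueous solution and observed for behavioral profile; deaths followed up to 7 days.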

The species entered for data set [4] is Mus musculus. Description: Compound was evaluated for maximal electroshock antagonism (MES) against mice. The data set is classed as functional. The method in brief: (§3)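 Male HLa (ICR) BR mice, groups of eight to ten, dosed ip (aqueous solution) 15 min before transcorneal electroshock (50 mA, 0.2 s). End point: abolition of tonic hind-limb extension; quantal ED50 by Litchfield-Wilcoxon.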
(In general: The maximal electroshock test induces tonic seizures with an electrical stimulus.)

The species entered for data set [5] is Mus musculus. Kind of data set: Evaluated for antagonism of reserpine induced hypothermia. In kind it is functional. The method in brief: as §1
Data set [6] can be described thus: Lethal dose in mouse, in groups of ten. In kind it is toxicity, organism-based. The following applies: in vivo.
For data set [7], the system named is Mus musculus. Kind of data set: Compound was evaluated in vivo for reserpine hypothermia after oral administration in mouse. Minimum active dose was reported, with the percent reversal at 10 mg/kg in parenthesis. In kind it is functional. In outline: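 Male HLa (ICR) BR mice (18-24 g), groups of eight, dosed ip with 5 mg/kg reserpine 2 h before oral test compound given as aqueous solution. Rectal temperature measured hourly; 1-4-h thermia assessed by analysis of variance.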

Data set [8] is filed under the species Mus musculus. Description: Mouse behavior activity was determined; D = Depressant. In kind it is functional, organism-based. In outline:
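Male Simonsen (ICR) fBR mice (18-24 g) given 3, 10, 30, 100, 300 or 1000 mg/kg ip as aqueous solution and observed for behaviour in groups of three.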

Data set [9] in a line: Compound was evaluated for lethal dose in mouse in groups of ten (values in parentheses indicates 95% confidence limits). The following applies: in vivo. The data set is classed as toxicity, organism-based.
For data set [10], the species on record is Mus musculus. Description: Righting ability was determined in mice […] rapid rolling (aroused). The data set is classed as functional. The method in brief:
(§4)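 Male Simonsen (ICR) fBR mice, 18-24 g, groups of ten, dosed with aqueous compound. Righting ability checked before (unaroused) and after (aroused) rapid rolling in the hand; ED50 by Litchfield-Wilcoxon method.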

The species named for data set [11] is Mus musculus. Kind of data set: Righting ability was determined in mice before rapid rolling (unaroused). In kind it is functional. The method in brief: as §4
For data set [12], the species on record is Mus musculus. Kind of data set: Compound was evaluated for maximal electroshock antagonism (MES) against mice (values in parentheses indicates 95% confidence limits). In kind it is functional. In outline:
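Male HLa (ICR) BR mice, groups of eight to ten, given compound ip as aqueous solution 15 min before transcorneal electroshock (50 mA, 0.2 s). End point was abolition of tonic hind-limb extension; quantal ED50 derived by Litchfield-Wilcoxon.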

The subject of data set [13] is Mus musculus. Description: Compound was evaluated in vivo for reserpine hypothermia after oral administration in mouse. In kind it is functional. In outline: as §1
For data set [14], the species on record is Mus musculus. Kind of data set: Mouse behavior activity was determined; D=Depressant. In kind it is functional, organism-based. The method in brief: as §2
Data set [15] is filed under the species Mus musculus. Kind of data set: Mouse behavior activity was determined; Inactive. In kind it is functional, organism-based. The method in brief:
as §2

The species entered for data set [16] is Mus musculus. Kind of data set: Compound was evaluated for maximal electroshock antagonism (MES) against mice; Inactive. The data set is classed as functional, organism-based. The method in brief: as §3
For data set [17], the species on record is Mus musculus. Kind of data set: Mouse behavior activity was determined;D= Depressant. The data set is classed as functional, organism-based. In outline:
as §2

Data set [18] concerns Mus musculus. Kind of data set: Compound was evaluated in vivo for reserpine hypothermia after oral administration in mouse. Minimum active dose was reported; rigidity was potentiated by compound. In kind it is functional, organism-based. In outline:
as §1

Data set [19] is filed under the species Mus musculus. Kind of data set: Mouse behavior activity was determined; S-D=Stimulant-Depressant. The data set is classed as functional, organism-based. The method in brief:
as §2

Data set [20] has as its system Mus musculus. Description: Evaluated in vivo for reserpine hypothermia after oral administration in mouse. Minimum active dose was reported; Inactive. In kind it is functional, organism-based. In outline: as §1
The species entered for data set [21] is Mus musculus. Description: Inhibition of radioactive NE [3H]norepinephrine uptake into mouse heart. In kind it is functional. In outline: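 Mice dosed ip (aqueous solution) before iv [3H]NE; hearts removed 3 h after label, washed, weighed, dissolved in Protosol and counted as dpm per mg tissue. Dose-response from linear regression.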
In data set [22] the test system is Mus musculus. Kind of data set: Reserpine hypothermia antagonism in mouse administered perorally with 5 mg/kg of reserpine 2 hour prior to test compound administration. The following applies: route oral. The data set is classed as functional.
For data set [23], the species on record is Rattus norvegicus. Kind of data set: Inhibition of the 5-HT [14C]5-HT uptake by rat brain slices In vitro. The data set is classed as functional. The method in brief:
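Rat cerebral cortex slices, 5 mg tissue per mL Krebs-Henseleit buffer, incubated at 37 °C with [3H]NE or [14C]5-HT; blanks at 4 °C, undosed controls. Stopped after 20 min by filtration; slice radioactivity counted; IC50 from linear regression of uptake inhibition.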

Data set [24] is filed under the species Rattus norvegicus. Kind of data set: Inhibition of the NE [3H]Norepinephrine uptake by rat brain slices In vitro. The data set is classed as functional.
The species entered for data set [25] is Mus musculus. Description: Evaluated for antagonism of reserpine induced hypothermia;I= Inactive. The data set is classed as functional, organism-based. The method in brief: as §1
Data set [26] is filed under the species Mus musculus. Kind of data set: Mouse behavior activity was determined; Dwk=Depressant Weak. The data set is classed as functional, organism-based. In outline:
as §2

Turning to `COC(=O)NC1=NC(c2ccccc2[S+](C)[O-])CN1C` (stereo not given), the “Log k'” value in [1] is given as -0.87. For the same compound, the ED50 entry in data set [2] is “inactive”.

Consider `COC(=O)NC1=NCC(c2cccc(Cl)c2)N1C` (stereo not given), for which, in data set [1], the “Log k'” value is reported as 0.86. In data set [3], the Mouse behavior activity result is “Depressant - weak”. In data set [4], it took a dose of 31 mg/kg to reach the 50% effect level (ED50). In addition, the HYPO in [5] was below 0.5 mg/kg. This compound also showed an LD50 in data set [6] of 200 mg/kg.

`CCC1(c2ccccc2)C(=O)NC(=O)NC1=O` [PHENOBARBITAL]: the ED50 is 22 mg/kg in data set [7] and 15 mg/kg in data set [12]. Further, in data set [8], the Mouse behavior activity entry is given as “Depressant”. The LD50 in data set [9] is 222 mg/kg. For the same compound, the results for the Loss of righting reflex in data set [10] and in [11] were 107 mg/kg and 60 mg/kg, respectively.

For the compound `COC(=O)NC1=NC(c2cccc(F)c2)CN1` (stereo not given), in [1], the “Log k'” value was -0.1. Further, the ED50 in [13] amounted to 36 mg/kg; in [4], 70 mg/kg. The Mouse behavior activity result in data set [14] is “Depressant”. The LD50 in data set [6] came out at 200 mg/kg.

For `CCOC(=O)NC1=NC(c2ccc(CO)cc2)CN1C` (stereo not given), the “Log k'” value in data set [1] was -0.29. Besides, in [15], the Mouse behavior activity entry was “inactive”. Moreover, in [16], the ED50 entry is “inactive”. The LD50 in data set [6] was 500 mg/kg.

Turning to `COC(=O)NC1=NC(c2ccc(Cl)cc2)CN1C` (stereo not given), the “Log k'” value in data set [1] is reported as 0.54. Moreover, the ED50 result in data set [2] was “inactive”. For the same compound, in data set [17], the Mouse behavior activity result is “Depressant”. In data set [4], this compound registered an ED50 of 66 mg/kg. Moreover, in data set [6], the LD50 came out at 200 mg/kg.

On to `COC(=O)NC1=NC(c2ccccc2)CN1C` (stereo not given), for which the “Log k'” value in data set [1] was found to be 0.06. The compound also displayed an ED50 in data set [4] of 107 mg/kg. For the same compound, in data set [18], the P result was “rigidity was potentiated by compound”. Further, the Mouse behavior activity entry in data set [19] is listed as “Stimulant-Depressant”. This compound came in with an LD50 in data set [6] of 200 mg/kg.

For `COC(=O)NC1=NC(c2ccc(CO)cc2)CN1C` (stereo not given), in [1], the “Log k'” value is -0.76. For the same compound, the ED50 result in data set [20] and in [16] was “inactive” each time. For the same compound, the Mouse behavior activity result in [15] is “inactive”. For the same compound, the HYPO in data set [5] was below 0.5 mg/kg. In addition, the LD50 in [6] was above 1000 mg/kg.

Turning to `COC(=O)NC1=NC(c2cc(Br)ccc2Br)CN1C` (stereo not given), the “Log k'” value in [1] came to 0.98. For the same compound, the Mouse behavior activity result in data set [3] is given as “Depressant - weak”. Also, the 50% effect level in [4] (ED50) was put at a dose of 45 mg/kg. Further, the HYPO in [5] was below 0.5 mg/kg. This compound also came in with an LD50 in data set [6] of 500 mg/kg.

Take `NC1=NC(c2ccccc2)CN1` (stereo not given): the “Log k'” value in [1] was -3.74. In data set [21], the ED50 turned out to be 0.3 mg/kg. In addition, the ED50 entry in data set [16] is “inactive”. The Reserpine hypothermia in data set [22] is below 10 mg/kg. Also, the IC50 was 31 µM in [23] and 0.1 µM in [24]. For the same compound, the Mouse behavior activity result in data set [19] is recorded as “Stimulant-Depressant”. In data set [6], this compound gave an LD50 of 300 mg/kg.

For `CCOC(=O)NC1=NC(c2ccccc2Cl)CN1C` (stereo not given), in data set [1], the “Log k'” value worked out at 0.82. Also, the ED50 in data set [21] stood at 34 mg/kg; in data set [4], 28 mg/kg. Further, the Mouse behavior activity result in data set [17] is recorded as “Depressant”. In data set [22], this compound came in with a Reserpine hypothermia of 0.15 mg/kg. Further, the results for the Loss of righting reflex in [10] and in [11] were 64 mg/kg and 30 mg/kg, respectively. Further, the IC50 in [23] was determined as 150 µM; in data set [24] it was 30 µM. In addition, in [5], the HYPO was below 0.5 mg/kg. The LD50 in [6] came out at 200 mg/kg.

Consider `CN(C)CCCN1c2ccccc2CCc2ccccc21` [IMIPRAMINE], for which the values for the ED50 in data set [21] and in data set [4] were 6.7 mg/kg and 15 mg/kg, respectively. The Reserpine hypothermia in data set [22] is 0.63 mg/kg. For the same compound, the values for the IC50 in data set [23] and in [24] were 5.3 µM and 3.8 µM, respectively. In data set [19], the Mouse behavior activity entry is “Stimulant”. In addition, the HYPO in data set [5] is below 0.5 mg/kg.

Regarding `COC(=O)NC1=NC(c2ccc([S+](C)[O-])cc2)CN1C` (stereo not given), the “Log k'” value in data set [1] is -1.03. Further, the ED50 entry in [2] and in data set [16] was “inactive” in each case. In addition, the HYPO result in [25] was “inactive”. For the same compound, the Mouse behavior activity result in data set [26] is reported as “Depressant Weak”. The same compound showed an LD50 in [6] above 1000 mg/kg.
